From ChEMBL document CHEMBL1151859, “Structure-activity relationship studies of a novel series of anthrax lethal factor inhibitors” (Bioorg Med Chem, 2009)
Activity calls are given as the source filed them. No cut-off for these calls is given here.

Legend:
HeLa [1] = assay: Protection against anthrax protective antigen-38/LF-induced cell death in human HeLa cells assessed as MEK1 cleavage at 30 uM treated 90 mins after PA38/LA challenge immunoblotting assay; assay type: functional, cell-based
[2] = target: 72 kDa type IV collagenase (Homo sapiens) (UniProt P08253); assay: Inhibition of human MMP2 up to 100 uM by fluorescence peptide cleavage assay
Chain of 72 kDa type IV collagenase (Homo sapiens) (P08253 110-660 limits assumed): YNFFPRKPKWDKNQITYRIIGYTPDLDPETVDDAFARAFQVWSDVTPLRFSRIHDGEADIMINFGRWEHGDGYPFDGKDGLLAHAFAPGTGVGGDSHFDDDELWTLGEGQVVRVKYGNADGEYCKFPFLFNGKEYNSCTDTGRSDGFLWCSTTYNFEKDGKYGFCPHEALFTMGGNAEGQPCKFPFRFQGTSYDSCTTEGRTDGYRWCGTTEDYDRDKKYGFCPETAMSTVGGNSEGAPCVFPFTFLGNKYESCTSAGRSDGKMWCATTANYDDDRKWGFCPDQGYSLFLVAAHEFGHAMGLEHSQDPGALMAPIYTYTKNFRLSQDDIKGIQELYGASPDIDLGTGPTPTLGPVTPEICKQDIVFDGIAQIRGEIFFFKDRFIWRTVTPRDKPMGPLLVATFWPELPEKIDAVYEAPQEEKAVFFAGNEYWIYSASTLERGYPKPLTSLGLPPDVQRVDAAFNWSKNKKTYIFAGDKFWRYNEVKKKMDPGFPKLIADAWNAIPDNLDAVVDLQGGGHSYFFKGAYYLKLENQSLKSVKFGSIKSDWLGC
Method in brief: (§1)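 Pro-MMP-2 or pro-MMP-9 activated with 1 mM APMA (20 min or 2 h, respectively), then used at 10 μg/mL with 5-FAM/QXL520 peptide substrate in kit assay buffer.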

Lethal factor = target: T1, Lethal factor (Bacillus anthracis, UniProt P15917); assay: Inhibition of Bacillus anthracis lethal factor assessed as cleavage of MAPKK by fluorescence peptide cleavage assay
T1 sequence (P15917 whole entry): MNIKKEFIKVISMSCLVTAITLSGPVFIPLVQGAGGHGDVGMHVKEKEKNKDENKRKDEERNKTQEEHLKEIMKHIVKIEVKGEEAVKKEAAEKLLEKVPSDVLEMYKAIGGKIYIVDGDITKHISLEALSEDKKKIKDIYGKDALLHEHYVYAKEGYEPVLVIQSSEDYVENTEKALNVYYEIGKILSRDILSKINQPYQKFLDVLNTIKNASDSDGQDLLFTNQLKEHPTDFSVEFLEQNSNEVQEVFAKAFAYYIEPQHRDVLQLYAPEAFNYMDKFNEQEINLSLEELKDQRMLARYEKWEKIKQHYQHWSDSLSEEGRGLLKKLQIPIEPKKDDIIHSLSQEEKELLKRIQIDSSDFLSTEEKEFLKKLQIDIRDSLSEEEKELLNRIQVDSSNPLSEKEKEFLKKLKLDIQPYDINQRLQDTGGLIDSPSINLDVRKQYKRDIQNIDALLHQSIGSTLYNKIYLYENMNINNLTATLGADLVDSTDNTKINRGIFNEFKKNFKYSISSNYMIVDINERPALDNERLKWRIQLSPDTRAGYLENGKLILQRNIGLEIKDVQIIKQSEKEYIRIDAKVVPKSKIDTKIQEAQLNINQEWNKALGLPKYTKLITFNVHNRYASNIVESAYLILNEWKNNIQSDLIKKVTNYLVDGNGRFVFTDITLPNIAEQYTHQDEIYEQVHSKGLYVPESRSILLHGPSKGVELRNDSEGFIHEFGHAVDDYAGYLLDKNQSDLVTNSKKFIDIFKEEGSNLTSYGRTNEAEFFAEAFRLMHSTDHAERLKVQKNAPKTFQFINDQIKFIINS

[3] = target: Matrix metalloproteinase-9 (Homo sapiens) (UniProt P14780); assay: Inhibition of human MMP9 up to 100 uM by fluorescence peptide cleavage assay; method in brief: as §1
Chain of Matrix metalloproteinase-9 (Homo sapiens) (P14780 whole entry): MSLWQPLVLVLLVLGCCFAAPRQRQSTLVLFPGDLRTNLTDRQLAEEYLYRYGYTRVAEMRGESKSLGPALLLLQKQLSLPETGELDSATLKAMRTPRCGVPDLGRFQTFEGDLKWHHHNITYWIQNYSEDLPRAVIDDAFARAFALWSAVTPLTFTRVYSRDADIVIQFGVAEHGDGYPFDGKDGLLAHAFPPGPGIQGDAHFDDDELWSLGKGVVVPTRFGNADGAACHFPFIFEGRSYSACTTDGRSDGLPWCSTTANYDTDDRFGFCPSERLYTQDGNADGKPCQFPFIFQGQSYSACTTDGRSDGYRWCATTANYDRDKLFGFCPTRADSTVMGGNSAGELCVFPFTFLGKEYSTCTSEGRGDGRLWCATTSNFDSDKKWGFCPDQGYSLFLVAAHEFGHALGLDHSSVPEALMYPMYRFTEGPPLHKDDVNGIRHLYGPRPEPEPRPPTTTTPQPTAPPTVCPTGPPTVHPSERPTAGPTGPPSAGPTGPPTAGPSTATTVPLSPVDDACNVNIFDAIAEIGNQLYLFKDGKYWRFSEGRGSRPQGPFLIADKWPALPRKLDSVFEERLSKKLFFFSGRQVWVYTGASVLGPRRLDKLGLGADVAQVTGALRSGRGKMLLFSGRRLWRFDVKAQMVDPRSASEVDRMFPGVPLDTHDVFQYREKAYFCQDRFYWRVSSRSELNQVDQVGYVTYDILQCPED

HeLa [4] = assay: Protection against anthrax protective antigen-38/LF-induced cell death in human HeLa cells assessed as MEK1 cleavage at 300 uM treated 90 mins after PA38/LA challenge immunoblotting assay; assay type: functional, cell-based
Bacillus anthracis [5] = assay: Antibacterial activity against Bacillus anthracis Sterene infected in A/J mouse assessed as mouse survival at 25 mg/kg, ip daily after 24 hrs of infection for 8 days relative to control; assay type: functional, organism-based; set-up: dose 25 mg/kg
RAW264.7 = assay: Protection against anthrax protective antigen-38/LF-induced cell death in mouse RAW264.7 cells pretreated for 2 hrs followed by PA38/LA challenge assessed as cell viability measured after 4 hrs by ATPlite assay; assay type: functional, cell-based
[6] = Chemical stability of the compound; assay type: physicochemical
[7] = Solubility at 500 uM; assay type: physicochemical
HeLa [8] = assay: Protection against anthrax protective antigen-38/LF-induced cell death in human HeLa cells assessed as MEK1 cleavage at 100 uM treated 90 mins after PA38/LA challenge immunoblotting assay; assay type: functional, cell-based
Bacillus anthracis [9] = assay: Antibacterial activity against Bacillus anthracis Sterene infected in A/J mouse assessed as mouse survival at 25 mg/kg, ip daily after 24 hrs of infection for 8 days; assay type: functional, organism-based; set-up: dose 25 mg/kg

In the case of Cc1cc(S(=O)(=O)N[C@H](C(=O)NO)C2CCOCC2)ccc1F, the Activity (HeLa [1]) is reported as “Active”.

In the case of CCOC(=O)CCc1c(CC(=O)OCC)c[nH]c1/C=N/O, the Activity (HeLa [1]) is reported as “inactive”.

For O=S(=O)(Nc1cccs1)c1ccc(-c2ccc(Cl)cc2)cc1, the Activity [2] was “inactive”, the IC50 (Lethal factor) was > 50 µM and the Activity [3] was “inactive”.

With O=S(=O)(Nc1ccccc1)c1cccs1 the Activity [2] was “inactive”, the IC50 (Lethal factor) was > 100 µM and the Activity [3] was “inactive”.

For Cc1ccc(NS(=O)(=O)c2cccs2)cc1C(F)(F)F, the Activity [2] was “inactive”, the IC50 (Lethal factor) was > 100 µM and the Activity [3] was “inactive”.

With COc1ccc(-c2ccc(S(=O)(=O)Nc3cccs3)cc2)cc1 the Activity [2] was “inactive”, the IC50 (Lethal factor) was > 50 µM and the Activity [3] was “inactive”.

For Nc1ccc(Nc2ccc(N)cc2S(=O)(=O)O)cc1, the Activity (HeLa [4]) was “Active”.

With Cc1ccc(S(=O)(=O)Nc2sccc2-c2nc3ccccc3s2)cc1Cl the Activity (Bacillus anthracis [5]) was “Active”, the IC50 (Lethal factor) was 6.6 µM and the EC50 (RAW264.7) was 1 µM. The Stability [6] was 99%.

For Cc1ccc(NS(=O)(=O)c2cccs2)cc1Cl, the Activity [2] was “inactive”, the IC50 (Lethal factor) was > 100 µM and the Activity [3] was “inactive”.

In the case of O=S(=O)(Nc1cccc(C(F)(F)F)c1)c1cccs1, the Activity [2] is reported as “inactive”, the IC50 (Lethal factor) is reported as > 100 µM and the Activity [3] is reported as “inactive”.

In the case of O=S(=O)(Nc1sccc1-c1nc2ccccc2s1)c1ccc(-c2ccc(Cl)cc2)cc1, the IC50 (Lethal factor) is reported as 3 µM, the Ki (Lethal factor) is reported as 1.7 µM and the solubility [7] is reported as “Insoluble”. The EC50 (RAW264.7) was 0.251 µM.

With COc1ccc(-c2ccc(S(=O)(=O)Nc3sccc3-c3nc4ccccc4s3)cc2)cc1 the Activity (HeLa [8]) was “Active”, the Activity (Bacillus anthracis [9]) was “Active” and the IC50 (Lethal factor) was 3.8 µM. For the same molecule, the solubility [7] was “Insoluble”, the EC50 (RAW264.7) was 0.506 µM and the Stability [6] was 84%.

With CC(C)(C)c1ccc(-c2noc(C(=O)NNC(=S)Nc3ccc(C(F)(F)F)cc3)n2)cc1 the Activity (HeLa [1]) was “Active”.

For Cc1ccc(S(=O)(=O)Nc2cccs2)cc1Cl, the Activity [2] was “inactive”, the IC50 (Lethal factor) was > 50 µM and the Activity [3] was “inactive”.

With O=S(=O)(Nc1sccc1-c1nc2ccccc2s1)c1ccc2ncsc2c1 the IC50 (Lethal factor) was 10 µM, the EC50 (RAW264.7) was 1.6 µM and the Stability [6] was 99.9%.

In the case of Cc1csc(NS(=O)(=O)c2ccc(F)c(Cl)c2)c1-c1nc2ccccc2s1, the IC50 (Lethal factor) is reported as > 100 µM.

For O=S(=O)(Nc1sccc1-c1nc2ccccc2s1)c1ccc(Oc2ccccc2Cl)cc1, the IC50 (Lethal factor) was 9 µM.

Cc1csc(NS(=O)(=O)c2ccc(OC(F)(F)F)cc2)c1-c1nc2ccccc2s1 showed an IC50 (Lethal factor) of 18 µM.

For O=S(=O)(Nc1sccc1-c1nc2ccccc2s1)c1ccc(-n2cccn2)cc1, the IC50 (Lethal factor) was 8 µM.

For O=S(=O)(Nc1oncc1-c1nc2ccccc2s1)c1ccc(-c2ccc(Cl)cc2)cc1, the IC50 (Lethal factor) was > 100 µM.

With CC(C)(C)C(=O)CSC1=NNC(c2ccccc2)S1 (stereo not drawn) the Activity (HeLa [1]) was “inactive”.

COc1ccc(-c2cccc(S(=O)(=O)Nc3sccc3-c3nc4ccccc4s3)c2)cc1 gave an IC50 (Lethal factor) of 14 µM.

With Cc1csc(NS(=O)(=O)c2ccc([N+](=O)[O-])cc2)c1-c1nc2ccccc2s1 the IC50 (Lethal factor) was 11 µM, the solubility [7] was “Insoluble” and the Stability [6] was 99%.

In the case of COc1ccc(-c2ccc(S(=O)(=O)Nc3scc(C)c3-c3nc4ccccc4s3)cc2)cc1, the IC50 (Lethal factor) is reported as 21 µM.

In the case of O=S(=O)(Nc1sccc1-c1nc2ccccc2s1)c1ccc2cc(Cl)ccc2c1, the IC50 (Lethal factor) is reported as 11 µM.

In the case of Cc1csc(NS(=O)(=O)c2ccc(Cl)cc2)c1-c1nc2ccccc2s1, the IC50 (Lethal factor) is reported as 15 µM and the Ki (Lethal factor) is reported as 7.8 µM.

O=S(=O)(Nc1sccc1-c1nc2ccccc2s1)c1ccc(Cl)cc1 gave an IC50 (Lethal factor) of 15 µM.

With Cc1ccc(-c2ccc(S(=O)(=O)Nc3sccc3-c3nc4ccccc4s3)cc2)cc1 the IC50 (Lethal factor) was 28 µM.
